From ChEMBL document CHEMBL3046081, “Phytotoxic effect, uptake, and transformation of biochanin A in selected weed species” (J Agric Food Chem, 2012) come the findings set out here.

What all share (assay type): ADME
Common to all, as to conditions: 336 h

For data set [1], the system named is Shoot. As to the kind of experiment: Drug metabolism in Silene noctiflora shoot assessed as transformation to pratensein at 20 uM after 14 days measured per gm of dry weight by LC-MS analysis. Summed up:
(§1)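 Pregerminated seeds, 14 per container, transplanted onto 0.5% agar medium containing biochanin A. Grown at 24 ± 1 °C under a 16 h light/8 h dark photoperiod and harvested 14 days after transplanting. Roots and shoots collected separately, blotted, washed twice, then freeze-dried. Tissue extracted by ASE at 40 °C and analysed by LC-ESI-MS against commercial standards. Two replicates per treatment.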

In data set [2] the test system is Shoot. Kind of data set: Drug uptake in Silene noctiflora shoot at 400 uM after 14 days measured per gm of dry weight by LC-MS analysis. The method, boiled down: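 Pregerminated seeds (14 per container) were grown on 20 mL 0.5% agar medium containing biochanin A, at 24 ± 1 °C with a 16 h light/8 h dark cycle. There were two replicates per treatment: 14 containers for S. noctiflora, 9 for G. molle and E. crus-galli. At 14 days, roots and shoots were harvested separately, washed, blotted and freeze-dried. Extraction was ASE at 40 °C, 1600 psi, 3 cycles. Analysis was LC-ESI-MS SIM against standards.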

The subject of data set [3] is Shoot. Kind of data set: Drug metabolism in Geranium molle shoot assessed as transformation to dihydrobiochanin A at 20 uM after 14 days measured per gm of dry weight by LC-MS analysis. Summed up: as §1
Data set [4] concerns Root. Kind of data set: Drug metabolism in Geranium molle root assessed as transformation to sissotrin at 400 uM after 14 days measured per gm of dry weight by LC-MS analysis. The method, boiled down:
as §1

For data set [5], the system named is Root. As to the kind of experiment: Drug metabolism in Echinochloa crus-galli (barnyard grass) root assessed as transformation to p-coumaric acid at 400 uM after 14 days measured per gm of dry weight by LC-MS analysis. The method, boiled down:
as §1

For data set [6], the system named is Root. As to the kind of experiment: Drug metabolism in Silene noctiflora root assessed as transformation to pratensein at 400 uM after 14 days measured per gm of dry weight by LC-MS analysis. Summed up: as §1

As for `COc1ccc(-c2coc3cc(O)cc(O)c3c2=O)cc1` [BIOCHANIN], the Drug metabolism turned out to be 0.1 µmol in the data set with Shoot [1]; 0.01 µmol in the data set with Shoot [3]; 123.61 µmol in the data set with Root [4]; 0.11 µmol in the data set on Root [5]; 0.11 µmol with Root [6]. Further, the Drug uptake in the data set with Shoot [2] came to 1.11 µmol.
